From ChEMBL document CHEMBL1667836, “Synthesis of egonol derivatives and their antimicrobial activities” (2011) come the findings set out here.

As usually defined, the MIC is the lowest concentration that inhibits growth of the organism.

SMILES strings stand for the structures. Converted amounts (≈) assume the structure as drawn. The source made the active and inactive calls. The rule behind the calls is not given here.

Assay type in all cases: functional
One assay deals with Bacillus subtilis. The assay can be described thus: Antimicrobial activity against Bacillus subtilis ATCC 6633 by MHB method. The procedure, abridged: (§1)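 Broth-based MIC assay in Mueller Hinton broth. Test compounds were supplied from stock solutions in DMSO. The read-out was the minimum inhibitory concentration determined for each compound against each strain.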
A further assay deals with Escherichia coli. Put plainly: Antimicrobial activity against Escherichia coli ATCC 8739 by MHB method. The gist of the method:
as §1

A further assay deals with Staphylococcus aureus. The assay can be described thus: Antimicrobial activity against Staphylococcus aureus ATCC 29213 by MHB method. The gist of the method:
as §1

A further assay has as its system Candida albicans. Put plainly: Antimicrobial activity against Candida albicans ATCC 10231 by MHB method. The procedure, abridged: as §1

Regarding `COc1cc(CCCOC(=O)CN2CCOCC2)cc2cc(-c3ccc4c(c3)OCO4)oc12`, the MIC entry in the assay with Bacillus subtilis, in the assay with Staphylococcus aureus and in the assay with Candida albicans was “inactive” throughout. Further, in the assay with Escherichia coli, the minimal inhibitory concentration (MIC) was determined as 800 µg/mL (≈ 1760 µM).
Turning to `COc1cc(CC/C=N/NC(N)=S)cc2cc(-c3ccc4c(c3)OCO4)oc12`, the values for the MIC with Bacillus subtilis and in the assay with Candida albicans were 400 µg/mL (≈ 1010 µM) and 200 µg/mL (≈ 503 µM), respectively. The MIC result in the assay on Escherichia coli and in the assay on Staphylococcus aureus was “inactive” each time.
For the molecule `COc1cc(CC/C=N/OC(=O)CCl)cc2cc(-c3ccc4c(c3)OCO4)oc12`, the MIC result in the assay on Bacillus subtilis and with Staphylococcus aureus was “inactive” in each case. The minimal inhibitory concentration (MIC) against Escherichia coli was 800 µg/mL (≈ 1920 µM); with Candida albicans, 25 µg/mL (≈ 60.1 µM).
As to `COc1cc(CCCOC(C)=O)cc2cc(-c3ccc4c(c3)OCO4)oc12` [EGONOL ACETATE], the MIC entry in the assay with Bacillus subtilis, with Escherichia coli and with Staphylococcus aureus was “inactive” throughout. Besides, in the assay with Candida albicans, the MIC turned out to be 200 µg/mL.
Consider `COc1ccc(-c2cc3cc(CCCOC(=O)CCl)cc(OC)c3o2)cc1OC`, for which the figures for the MIC in the assay with Bacillus subtilis, in the assay on Staphylococcus aureus and with Candida albicans were 400 µg/mL (≈ 955 µM), 400 µg/mL (≈ 955 µM) and 200 µg/mL (≈ 477 µM), respectively. The MIC entry with Escherichia coli is “inactive”.
As to `COc1cc(CCCCl)cc2c([N+](=O)[O-])c(-c3ccc4c(c3)OCO4)oc12`, the MIC result in the assay with Bacillus subtilis and in the assay with Staphylococcus aureus was “inactive” throughout. For the same molecule, the minimum inhibitory concentration (MIC) against Escherichia coli was found to be 800 µg/mL (≈ 2050 µM); against Candida albicans, 25 µg/mL (≈ 64.1 µM).
`COc1cc(CC/C=C(\C=O)Cc2cc(OC)c3oc(-c4ccc5c(c4)OCO5)cc3c2)cc2cc(-c3ccc4c(c3)OCO4)oc12`: the MIC result in the assay with Bacillus subtilis and in the assay with Escherichia coli was “inactive” throughout. Besides, the MIC in the assay with Staphylococcus aureus and against Candida albicans was 25 µg/mL (≈ 39.6 µM) throughout.
In the case of `COc1cc(CC/C=C/C(C)=O)cc2cc(-c3ccc4c(c3)OCO4)oc12`, the MIC entry with Bacillus subtilis, with Escherichia coli and in the assay on Staphylococcus aureus was “inactive” each time. In addition, it took 200 µg/mL (≈ 549 µM) to inhibit growth in the assay on Candida albicans (MIC).
As for `COc1cc(CCCO)cc2c(N)c(-c3ccc4c(c3)OCO4)oc12`, the MIC entry with Bacillus subtilis, in the assay with Escherichia coli and in the assay with Staphylococcus aureus was “inactive” in each case. The molecule further gave an MIC with Candida albicans of 800 µg/mL (≈ 2340 µM).
On to `COc1cc(CCCOS(=O)(=O)O)cc2cc(-c3ccc4c(c3)OCO4)oc12`, for which the minimum inhibitory concentration (MIC) against Bacillus subtilis came out at 400 µg/mL (≈ 984 µM); against Escherichia coli, 400 µg/mL (≈ 984 µM); against Staphylococcus aureus it was 400 µg/mL (≈ 984 µM); in the assay on Candida albicans, 50 µg/mL (≈ 123 µM).
For `COc1cc(CCCOC(=O)CCl)cc2cc(-c3ccc4c(c3)OCO4)oc12`, the MIC entry in the assay on Bacillus subtilis, in the assay with Escherichia coli and in the assay on Staphylococcus aureus was “inactive” each time. The molecule further yielded an MIC against Candida albicans of 100 µg/mL (≈ 248 µM).
In the case of `COc1cc(CCCN2CCOCC2)cc2cc(-c3ccc4c(c3)OCO4)oc12`, the MIC entry in the assay on Bacillus subtilis and in the assay on Escherichia coli was “inactive” each time. Moreover, the MIC in the assay with Staphylococcus aureus was determined as 200 µg/mL (≈ 506 µM); in the assay with Candida albicans it was 25 µg/mL (≈ 63.2 µM).
Consider `CCN(CC)CCCc1cc(OC)c2oc(-c3ccc4c(c3)OCO4)cc2c1`, for which the MIC entry in the assay on Bacillus subtilis, in the assay with Escherichia coli and in the assay on Staphylococcus aureus was “inactive” in each case. In the assay with Candida albicans, this molecule registered an MIC of 200 µg/mL (≈ 524 µM).
`COc1cc(CCC(=O)O)cc2cc(-c3ccc4c(c3)OCO4)oc12` [EGONOIC ACID]: the minimum inhibitory concentration (MIC) in the assay on Bacillus subtilis was 800 µg/mL (≈ 2350 µM); in the assay on Staphylococcus aureus, 200 µg/mL (≈ 588 µM); in the assay on Candida albicans, 50 µg/mL (≈ 147 µM). In addition, in the assay with Escherichia coli, the MIC entry is “inactive”.
As to `COc1cc(CC/C=N/O)cc2cc(-c3ccc4c(c3)OCO4)oc12`, the MIC entry in the assay with Bacillus subtilis, in the assay on Escherichia coli and in the assay on Staphylococcus aureus was “inactive” each time. In the assay with Candida albicans, this molecule returned a minimal inhibitory concentration (MIC) of 800 µg/mL (≈ 2360 µM).
Regarding `COc1c([N+](=O)[O-])c(CCCO)cc2c([N+](=O)[O-])c(-c3ccc4c(c3)OCO4)oc12`, the MIC in the assay on Bacillus subtilis came out at 400 µg/mL (≈ 961 µM); against Escherichia coli, 400 µg/mL (≈ 961 µM); with Staphylococcus aureus it was 800 µg/mL (≈ 1920 µM); in the assay with Candida albicans, 400 µg/mL (≈ 961 µM).
On to `COc1cc(CCCO)cc2cc(-c3ccc4c(c3)OCO4)oc12` [EGONOL], for which the MIC against Bacillus subtilis was determined as 800 µg/mL (≈ 2450 µM); against Escherichia coli it was 800 µg/mL (≈ 2450 µM); with Staphylococcus aureus, 800 µg/mL (≈ 2450 µM); against Candida albicans it was 25 µg/mL (≈ 76.6 µM).
Take `COc1cc(CC/C=N/OC(=O)c2ccccc2)cc2cc(-c3ccc4c(c3)OCO4)oc12`: the minimal inhibitory concentration (MIC) came to 400 µg/mL (≈ 902 µM) against Bacillus subtilis and 100 µg/mL (≈ 226 µM) in the assay on Candida albicans. Besides, the MIC result in the assay on Escherichia coli and with Staphylococcus aureus was “inactive” in each case.
As to `COc1cc(CC/C=N/NC(N)=O)cc2cc(-c3ccc4c(c3)OCO4)oc12`, the results for the MIC against Bacillus subtilis and in the assay with Candida albicans were 400 µg/mL (≈ 1050 µM) and 25 µg/mL (≈ 65.6 µM), respectively. Also, the MIC result with Escherichia coli and with Staphylococcus aureus was “inactive” each time.
